Laboratory results as given in ChEMBL document CHEMBL3400019, “Pheophorbide-a conjugates with cancer-targeting moieties for targeted photodynamic cancer therapy” (Bioorg Med Chem, 2015).
The source made the active and inactive calls. No cut-off for these calls is given here. Residues, ends and D or L forms follow the SMILES beside them.

Assays:
FaDu [1] = assay: Cellular uptake in human FADU cells overexpressing alphaVbeta6 at 2 uM after 1 hr by confocal microscopy; type: ADME, cell-based
Method in brief: (§1)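 Cells plated on slide dishes overnight (A549 in DMEM, others in RPMI 1640, 10% FBS, 37 °C, 5% CO2); conjugate added to medium at 2 µM, incubated (time per line), washed three times with PBS, imaged by confocal microscopy; excitation 440 nm, emission 655–755 nm.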

A549 [2] = assay: Induction of apoptosis in alphaVbeta6-negative human A549 cells assessed as condensation and the fragmentation of nuclear structure at 1 uM incubated for 1 hr prior to 1.25 J/cm'2 light irradiation from red light emitting diode measured after 24 hrs by DAPI staining-based conventional fluorescence microscopy relative to control; type: functional, cell-based
Method in brief: (§2)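 A549 and FaDu seeded 5 × 10^5 cells/well, PDT (1 h conjugate, 1.25 J/cm2 red LED, 613–645 nm), 24 h; fixed in 4% paraformaldehyde, stained with 1 µg/mL DAPI 5 min dark at rt, washed ice-cold PBS, nuclear chromatin changes viewed by fluorescence microscopy (×400).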

A549 [3] = assay: Induction of apoptosis in alphaVbeta6-negative human A549 cells assessed as decrease in cell density at 1 uM incubated for 1 hr prior to 1.25 J/cm'2 light irradiation from red light emitting diode measured after 24 hrs by DAPI staining-based conventional fluorescence microscopy relative to control; type: functional
FaDu [4] = assay: Induction of apoptosis in human FADU cells overexpressing alphaVbeta6 assessed as increase in apoptotic cell death incubated for 1 hr prior to 1.25 J/cm'2 light irradiation from red light emitting diode measured after 24 hrs by Annexin V-FITC/propidium iodide staining-based flow cytometry relative to control; type: functional
Method in brief: (§3)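 Cells seeded 5 × 10^5 per plate and given photodynamic treatment as in the viability assay: conjugate in serum-free medium, then red LED light (613–645 nm) at 1.25 J/cm2. Harvested 24 h later and washed in cold PBS. Stained 15 min at rt with saturating Annexin V-FITC and PI in HEPES binding buffer (10 mM HEPES, 140 mM NaCl, 2.5 mM CaCl2, pH 7.4). Read by flow cytometry against control.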

FaDu [5] = assay: Induction of apoptosis in human FADU cells overexpressing alphaVbeta6 assessed as PARP cleavage at 0.1 to 1 uM incubated for 1 hr prior to 1.25 J/cm'2 light irradiation from red light emitting diode measured after 24 hrs by Western blotting analysis relative to control; type: functional, cell-based
Method in brief: (§4)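 A549 and FaDu seeded 2 × 10^5 cells/well, given PDT (1 h conjugate, 1.25 J/cm2 red LED, 613–645 nm, 35 mW/cm2 at 635 nm peak), then 24 h incubation; lysed, equal protein by SDS–PAGE, PVDF transfer, antibody immunoblot for PARP cleavage, procaspase-3, Bcl-2, Bax.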

A549 [6] = assay: Induction of apoptosis in alphaVbeta6-negative human A549 cells assessed as PARP cleavage at 0.1 to 1 uM incubated for 1 hr prior to 1.25 J/cm'2 light irradiation from red light emitting diode measured after 24 hrs by Western blotting analysis relative to control; type: functional, cell-based; method in brief: as §4
FaDu [7] = assay: Induction of apoptosis in human FADU cells overexpressing alphaVbeta6 assessed as increase in Bax expression at 0.1 to 1 uM incubated for 1 hr prior to 1.25 J/cm'2 light irradiation from red light emitting diode measured after 24 hrs by Western blotting analysis relative to control; type: functional, cell-based; method in brief: as §4
A549 [8] = assay: Cellular uptake in alphaVbeta6-negative human A549 cells at 2 uM after 1 hr by confocal microscopy; type: ADME, cell-based; settings: a549, 1 h; method in brief: as §1
A549 [9] = assay: Phototoxicity against alphaVbeta6-negative human A549 cells at 0.1 to 2 uM incubated for 2 hrs followed by 1.25 J/cm'2 light irradiation from red light emitting diode for 24 hrs by MTT assay; type: functional, cell-based
Method in brief: (§5)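 Cells seeded at 1 × 10^5 cells/mL overnight, PBS-washed, incubated 2 h in serum-free medium with photosensitizer (from 1 mM DMSO stock); medium removed, irradiated 1.25 J/cm2 red LED (613–645 nm). After 24 h, MTT (5 mg/mL stock) 3 h at 37 °C, formazan dissolved in 0.04 M HCl/isopropanol, OD 570 nm; background-subtracted, % of control; mean ± SD, three experiments.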

A549 [10] = assay: Induction of apoptosis in alphaVbeta6-negative human A549 cells assessed as increase in apoptotic cell death incubated for 1 hr prior to 1.25 J/cm'2 light irradiation from red light emitting diode measured after 24 hrs by Annexin V-FITC/propidium iodide staining-based flow cytometry relative to control; type: functional; method in brief: as §3
FaDu [11] = assay: Induction of apoptosis in human FADU cells overexpressing alphaVbeta6 assessed as reduction in Bcl-2 expression at 0.1 to 1 uM incubated for 1 hr prior to 1.25 J/cm'2 light irradiation from red light emitting diode measured after 24 hrs by Western blotting analysis relative to control; type: functional, cell-based; method in brief: as §4
A549 [12] = assay: Induction of apoptosis in alphaVbeta6-negative human A549 cells assessed as cellular shrinkage at 1 uM incubated for 1 hr prior to 1.25 J/cm'2 light irradiation from red light emitting diode measured after 24 hrs by DAPI staining-based conventional fluorescence microscopy relative to control; type: functional, cell-based
FaDu [13] = assay: Induction of apoptosis in human FADU cells overexpressing alphaVbeta6 assessed as decrease in procaspase-3 expression at 0.1 to 1 uM incubated for 1 hr prior to 1.25 J/cm'2 light irradiation from red light emitting diode measured after 24 hrs by Western blotting analysis relative to control
FaDu [14] = assay: Phototoxicity against human FADU cells overexpressing alphaVbeta6 at 0.1 to 2 uM incubated for 2 hrs followed by 1.25 J/cm'2 light irradiation from red light emitting diode for 24 hrs by MTT assay; type: functional, cell-based; method in brief: as §5
FaDu [15] = assay: Induction of apoptosis in human FADU cells overexpressing alphaVbeta6 assessed as cellular shrinkage at 1 uM incubated for 1 hr prior to 1.25 J/cm'2 light irradiation from red light emitting diode measured after 24 hrs by DAPI staining-based conventional fluorescence microscopy relative to control; type: functional, cell-based
FaDu [16] = assay: Induction of apoptosis in human FADU cells overexpressing alphaVbeta6 assessed as decrease in cell density at 1 uM incubated for 1 hr prior to 1.25 J/cm'2 light irradiation from red light emitting diode measured after 24 hrs by DAPI staining-based conventional fluorescence microscopy relative to control; type: functional
A549 [17] = assay: Induction of apoptosis in alphaVbeta6-negative human A549 cells assessed as cell rounding at 1 uM incubated for 1 hr prior to 1.25 J/cm'2 light irradiation from red light emitting diode measured after 24 hrs by DAPI staining-based conventional fluorescence microscopy relative to control; type: functional
FaDu [18] = assay: Induction of apoptosis in human FADU cells overexpressing alphaVbeta6 assessed as cell rounding at 1 uM incubated for 1 hr prior to 1.25 J/cm'2 light irradiation from red light emitting diode measured after 24 hrs by DAPI staining-based conventional fluorescence microscopy relative to control; type: functional
FaDu [19] = assay: Induction of apoptosis in human FADU cells overexpressing alphaVbeta6 assessed as condensation and the fragmentation of nuclear structure at 1 uM incubated for 1 hr prior to 1.25 J/cm'2 light irradiation from red light emitting diode measured after 24 hrs by DAPI staining-based conventional fluorescence microscopy relative to control; type: functional, cell-based; method in brief: as §2
U-87MG ATCC = assay: Phototoxicity against human U87MG cells overexpressing alphaVbeta3 at 0.1 to 2 uM incubated for 2 hrs followed by 1.25 J/cm'2 light irradiation from red light emitting diode for 24 hrs by MTT assay; type: functional, cell-based; method in brief: as §5
A549 [20] = assay: Cellular uptake in alphaVbeta3-negative human A549 cells at 2 uM after 1 hr by confocal microscopy; type: ADME, cell-based; settings: a549, 1 h; method in brief: as §1
[21] = Cellular uptake in human U87MG cells overexpressing alphaVbeta3 at 2 uM after 1 hr by confocal microscopy; type: ADME, cell-based; settings: u-87mg atcc; method in brief: as §1
A549 [22] = assay: Phototoxicity against alphaVbeta3-negative human A549 cells at 0.1 to 2 uM incubated for 2 hrs followed by 1.25 J/cm'2 light irradiation from red light emitting diode for 24 hrs by MTT assay; type: functional, cell-based; method in brief: as §5
SK-OV-3 = assay: Phototoxicity against LHRH receptor-negative human SKOV3 cells at 0.1 to 2 uM incubated for 2 hrs followed by 1.25 J/cm'2 light irradiation from red light emitting diode for 24 hrs by MTT assay; type: functional, cell-based; method in brief: as §5
MCF7 [23] = assay: Phototoxicity against human MCF7 cells overexpressing LHRH receptor at 0.1 to 2 uM incubated for 2 hrs followed by 1.25 J/cm'2 light irradiation from red light emitting diode for 24 hrs by MTT assay; type: functional, cell-based; method in brief: as §5
MCF7 [24] = assay: Cellular uptake in human MCF7 cells overexpressing LHRH receptor at 2 uM after 1.5 hrs by confocal microscopy; type: ADME, cell-based; settings: mcf7, 1.5 h; method in brief: as §1
[25] = Cellular uptake in LHRH receptor-negative human SKOV3 cells at 2 uM after 1.5 hr by confocal microscopy; settings: sk-ov-3, 1.5 h
KB = assay: Phototoxicity against human KB cells overexpressing folate receptor at 0.1 to 2 uM incubated for 2 hrs followed by 1.25 J/cm'2 light irradiation from red light emitting diode for 24 hrs by MTT assay; type: functional, cell-based; method in brief: as §5
[26] = Cellular uptake in human KB cells overexpressing folate receptor at 2 uM after 1 hr by confocal microscopy; type: ADME, cell-based; settings: 0.5 h, in the assay text read “after 0.5 hr” for “after 1 hr”; method in brief: as §1
A549 [27] = assay: Cellular uptake in folate receptor-negative human A549 cells at 2 uM after 1 hr by confocal microscopy; type: ADME, cell-based; settings: a549, 0.5 h, in the assay text read “after 0.5 hr” for “after 1 hr”; method in brief: as §1
A549 [28] = assay: Phototoxicity against folate receptor-negative human A549 cells at 0.1 to 2 uM incubated for 2 hrs followed by 1.25 J/cm'2 light irradiation from red light emitting diode for 24 hrs by MTT assay; type: functional, cell-based; method in brief: as §5

[H][C@]12CSSC[C@]([H])(NC1=O)C(=O)N[C@@H](CCCNC(=N)N)C(=O)NCC(=O)N[C@@H](CC(=O)NCCCNC(=O)CC[C@@H]1c3nc(cc4[nH]c(cc5nc(cc6[nH]c7c(c6C)C(=O)[C@H](C(=O)OC)c37)C(CC)=C5C)c(C=C)c4C)[C@H]1C)C(=O)N[C@@H](CC(C)C)C(=O)N[C@@H](C)C(=O)N[C@@H](CO)C(=O)N[C@@H](CC(C)C)C(=O)N2 (HELM PEPTIDE1{R.G.D.L.A.S.L.C.C}|CHEM1{[C=Cc1c(C)c2cc3nc(c4c5[nH]c(cc6nc(cc1[nH]2)C(C)=C6CC)c(C)c5C(=O)[C@@H]4C(=O)OC)[C@@H](CCC(=O)NCCCN[*:1])[C@@H]3C]}$PEPTIDE1,CHEM1,3:R3-1:R1|PEPTIDE1,PEPTIDE1,8:R3-9:R3|PEPTIDE1,PEPTIDE1,1:R1-9:R2$$$V2.0)
Drug uptake (FaDu [1]): Active
Activity (A549 [2]): inactive
Activity (A549 [3]): inactive
Activity (FaDu [4]): Dose-dependent effect
Activity (FaDu [4]; record 2): 31.4%
Activity (FaDu [5]): Active
Activity (A549 [6]): inactive
Activity (FaDu [7]): Active
Drug uptake (A549 [8]): Not Active
Activity (A549 [9]): inactive
Activity (A549 [10]): 19.8%
Activity (FaDu [11]): Active
Activity (A549 [12]): inactive
Activity (FaDu [13]): Active
Activity (FaDu [14]): Active
Activity (FaDu [15]): Active
Activity (FaDu [16]): Active
Activity (A549 [17]): inactive
Activity (FaDu [18]): Active
Activity (FaDu [19]): Active

C=Cc1c(C)c2cc3nc(c4c5[nH]c(cc6nc(cc1[nH]2)C(C)=C6CC)c(C)c5C(=O)[C@@H]4C(=O)OC)[C@@H](CCC(=O)NCCCC(=O)NCCCC[C@H]1NC(=O)[C@@H](Cc2ccccc2)NC(=O)[C@H](CC(=O)O)NC(=O)CNC(=O)[C@H](CCCNC(=N)N)NC1=O)[C@@H]3C
Activity (U-87MG ATCC): Active
Drug uptake (A549 [20]): Not Active
Drug uptake [21]: Active
Activity (A549 [22]): inactive

C=Cc1c(C)c2cc3nc(c4c5[nH]c(cc6nc(cc1[nH]2)C(C)=C6CC)c(C)c5C(=O)[C@@H]4C(=O)OC)[C@@H](CCC(=O)NCCCC(=O)OC[C@H](NC(=O)[C@@H](Cc1c[nH]c2ccccc12)NC(=O)[C@H](Cc1cnc[nH]1)NC(=O)[C@@H]1CCC(=O)N1)C(=O)N[C@@H](Cc1ccc(O)cc1)C(=O)N[C@H](CC(C)C)C(=O)N[C@@H](CC(C)C)C(=O)N[C@@H](CCCNC(=N)N)C(=O)N1CCC[C@H]1C(=O)NCC)[C@@H]3C
Activity (SK-OV-3): inactive
Activity (MCF7 [23]): Active

C=Cc1c(C)c2cc3nc(c4c5[nH]c(cc6nc(cc1[nH]2)C(C)=C6CC)c(C)c5C(=O)[C@@H]4C(=O)OC)[C@@H](CCC(=O)NCCCC(=O)OC[C@H](NC(=O)[C@H](Cc1c[nH]c2ccccc12)NC(=O)[C@H](Cc1cnc[nH]1)NC(=O)[C@@H]1CCC(=O)N1)C(=O)N[C@@H](Cc1ccc(O)cc1)C(=O)N[C@H](CC(C)C)C(=O)N[C@@H](CC(C)C)C(=O)N[C@@H](CCCNC(=N)N)C(=O)N1CCC[C@H]1C(=O)NCC)[C@@H]3C
Drug uptake (MCF7 [24]): Active
Drug uptake [25]: Not Active

C=Cc1c(C)c2cc3nc(c4c5[nH]c(cc6nc(cc1[nH]2)C(C)=C6CC)c(C)c5C(=O)[C@@H]4C(=O)OC)[C@@H](CCC(=O)NCCOCCOCCNC(=O)CCC(NC(=O)c1ccc(NCc2cnc4nc(N)[nH]c(=O)c4n2)cc1)C(=O)O)[C@@H]3C (some centres not stated)
Activity (KB): Active
Drug uptake [26]: Active
Drug uptake (A549 [27]): Not Active
Activity (A549 [28]): inactive
